From ChEMBL document CHEMBL1629548, “In vitro activities of tigecycline against clinical isolates of Aeromonas, Vibrio, and Salmonella species in Taiwan” (2008) come the findings set out here.

Molecules are shown by their SMILES.

Holding throughout (type): functional
The subject of test [1] is Aeromonas hydrophila. Description: Antimicrobial activity against Aeromonas hydrophila assessed as susceptibility level by disk diffusion method. Put shortly: (§1)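 Cefotaxime and ciprofloxacin susceptibility taken from routine clinical laboratory reports; disk diffusion per CLSI guidelines.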
(In agar diffusion tests the substance spreads into inoculated agar from a disc or well.)

For test [2], the system named is Aeromonas caviae. As to the kind of experiment: Antimicrobial activity against Aeromonas caviae assessed as susceptibility level by disk diffusion method. Put shortly:
as §1

Test [3] deals with Aeromonas sobria. Description: Antimicrobial activity against Aeromonas sobria assessed as susceptibility level by disk diffusion method. In a few lines: as §1
Test [4] relates to Salmonella. Description: Antimicrobial activity against Salmonella serogroup O8 assessed as susceptibility level by disk diffusion method. Put shortly:
as §1

Test [5] has as its system Salmonella. Description: Antimicrobial activity against Salmonella serogroup O9 assessed as susceptibility level by disk diffusion method. Put shortly:
as §1

Test [6] concerns Salmonella enterica. As to the kind of experiment: Antimicrobial activity against Salmonella serotype Choleraesuis assessed as susceptibility level by disk diffusion method. Put shortly:
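Cefotaxime and ciprofloxacin susceptibility was taken from routine laboratory reports. These were generated by disk diffusion according to CLSI guidelines.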

The test system of test [7] is Salmonella. As to the kind of experiment: Antimicrobial activity against Salmonella serogroup O7 assessed as susceptibility level by disk diffusion method. In a few lines:
as §1

On to `CO/N=C(\C(=O)N[C@@H]1C(=O)N2C(C(=O)O)=C(COC(C)=O)CS[C@H]12)c1csc(N)n1` [CEFOTAXIME], for which the values for the Activity in test [1], in test [2] and in test [3] were 79%, 73% and 95%, respectively.
With `O=C(O)c1cn(C2CC2)c2cc(N3CCNCC3)c(F)cc2c1=O` [CIPROFLOXACIN], the Activity in test [4] was 57%; in test [5], 96%; in test [1], 90%; in test [2], 86%; in test [3], 93%; in test [6], 22%. The Activity in test [7] came out at 77%.
